Results of several laboratories.
Target: Serine/threonine-protein kinase VRK2 (VRK2, Homo sapiens, UniProt Q86Y07)

SMILES | assay | conditions | quantity | value
CNC(=O)c1cc(Oc2ccc(NC(=O)Nc3ccc(Cl)c(C(F)(F)F)c3)cc2)ccn1 | enzyme activity, inhibitor | 0.3 µM | inhibition | -15%
N#Cc1ccc(Nc2ccc3[nH]c(=O)[nH]c3c2)c(Cl)c1 | cell-free assay, competition with immobilised ligand | 1 µM | remaining binding | 100%
CC(C)(O)[C@H]1CC[C@H](Nc2ccc3ncc(-c4cccc(C(F)(F)F)c4)n3n2)CC1 | enzyme activity, inhibitor | 1 µM | remaining activity | 81.2%
FC(F)(F)c1ccc2c(c1)nc(-c1cccnc1)n2C1CC1 | cell-free assay, competition with immobilised ligand | 1 µM | remaining binding | 100%
CC(C)(C)c1nc(-c2cccc(NS(=O)(=O)c3c(F)cccc3F)c2F)c(-c2ccnc(N)n2)s1 | enzyme activity, inhibitor, radiometric | 1 µM | remaining activity | 103%
O=C(Nc1cnc(Oc2ccc(F)cc2)nc1)N1CCc2ncccc2[C@@H]1c1ccc(F)cc1 | cell-free assay, competition with immobilised ligand | 1 µM | remaining binding | 100%
Cc1ccc(Nc2nccc(N(C)c3ccc4c(C)n(C)nc4c3)n2)cc1S(N)(=O)=O | enzyme activity, inhibitor | 0.3 µM | inhibition | -16%
Cn1c2c(c3ccc(Cl)c(Cl)c31)C(C#N)C1(CCNCC1)NC2=O (racemic) | thermal stability, DSF | 10 µM | ΔTm | 0.3 °C
COc1ccc2c(O[C@@H]3C[C@H]4C(=O)N[C@]5(C(=O)O)CC5/C=C\CCCCC[C@H](NC(=O)OC5CCCC5)C(=O)N4C3)cc(-c3csc(NC(=O)C(C)C)n3)nc2c1C (some centres unmarked) | cell-free assay, competition with immobilised ligand | 1 µM | remaining binding | 79%
CCC1(CC)NC(=O)c2c(c3ccc(Cl)c(Cl)c3n2C)C1C#N (centres unmarked) | thermal stability, DSF | 10 µM | ΔTm | 0.1 °C
Cc1ccc(NC(=O)c2ccc(C)c(C(F)(F)F)c2)cc1C#Cc1nn(C2CCC(O)CC2)c2ncnc(N)c12 (centres unmarked) | cell-free assay | 10 µM | remaining signal | 85%
CN1CC(Oc2cnc(C#N)cc2-c2ccn3nc(NC(=O)C4CC4)cc3c2)C1 | enzyme activity, inhibitor | 1 µM | inhibition | -9%
Cn1c2c(c3ccccc31)C(C#N)C(C)(C)NC2=O (centres unmarked) | thermal stability, DSF | 10 µM | ΔTm | 0.2 °C
CN(C)C(=O)Cn1cc(-c2nc([C@@](C)(c3ccc(-c4cnc(N)nc4)cc3)C3CC3)no2)cn1 | cell-free assay, competition with immobilised ligand | 1 µM | remaining binding | 92%
Cn1c2c(Cl)c(Cl)ccc2c2cc(N)[nH]c(=O)c21 | thermal stability, DSF | 10 µM | ΔTm | 0.3 °C
Nc1ncnc2occ(-c3ccc(NC(=O)Nc4cc(C(F)(F)F)ccc4F)cc3)c12 | cell-free assay, inhibitor | 20 µM | remaining signal | 2.4%
Cn1c2c(c3ccc(Cl)c(Cl)c31)C(C#N)C(C)(C)NC2=O (centres unmarked) | thermal stability, DSF | 10 µM | ΔTm | 0.8 °C
COc1cc(Cl)c(C(=O)N[C@@H](CN[C@H]2CC[C@@H](N)CC2)Cc2ccc(C#N)cc2)cc1-c1ccc(CN[C@H](C)c2ccc(C)cc2)o1 | enzyme activity, inhibitor | 1 µM | remaining activity | 91%
CO[C@@H](C)c1c(Nc2ccc([C@H](N(C)C(=O)C3CCS(=O)(=O)CC3)C(F)(F)F)cc2)cnc2cc(Cl)nn12 | cell-free assay, competition with immobilised ligand | 1 µM | remaining binding | 100%
Cn1c2c(Cl)c(Cl)ccc2c2cn[nH]c(=O)c21 | thermal stability, DSF | 10 µM | ΔTm | 0 °C
c1ccc(N2CCN(Cc3nc4ccccc4[nH]3)CC2)nc1 | binding, competition with immobilised ligand | 1 µM | remaining binding | 100%
CCN(CC)CCNC(=O)c1c(C)[nH]c(/C=C2\C(=O)Nc3ccc(F)cc32)c1C | enzyme activity, inhibitor | 0.3 µM | inhibition | -19%
Cc1ccc(C(=O)Nc2ccc(CN3CCN(C)CC3)c(C(F)(F)F)c2)cc1C#Cc1cnc2cccnn12 | enzyme activity, inhibitor | 23.5 nM | remaining activity | 74%
